Reference: ChEMBL document CHEMBL1148917, “Dibenzyl bromophenols with diverse dimerization patterns from the brown alga Leathesia nana” (J Nat Prod, 2004)

Key:
Format in all cases: functional, cell-based
Bel-7402 = experiment: Cytotoxicity against human Bel7402 cells after 96 hrs by MTT assay
Method in brief: (§1)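 Cells grown in RPMI1640 with 10% FBS, penicillin and streptomycin at 37 °C under humidified 5% CO2; seeded at 1200 cells/well and dosed 24 h later. Five concentrations per compound in DMSO (0.1% final), three parallel wells each. After 96 h exposure, MTT conversion to formazan read at 570 nm; IC50 calculated from the readings.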

BGC-823 = experiment: Cytotoxicity against human BGC823 cells after 96 hrs by MTT assay; method in brief: as §1
MCF7 = experiment: Cytotoxicity against human MCF7 cells after 96 hrs by MTT assay; method in brief: as §1
HCT-8 = experiment: Cytotoxicity against human HCT8 cells after 96 hrs by MTT assay; method in brief: as §1
A549 = experiment: Cytotoxicity against human A549 cells after 96 hrs by MTT assay; method in brief: as §1

COCc1cc(O)c(O)c(Br)c1Cc1cc(O)c(O)c(Br)c1Br
IC50 (Bel-7402): 0.0074 uM/ml | IC50 (BGC-823): 18 µM | IC50 (MCF7): 4.6 µM | IC50 (HCT-8): 5.9 µM | IC50 (A549): 5.4 µM

Oc1cc(Cc2cc(O)c(O)c(Br)c2Br)c(Br)c(Br)c1O
IC50 (Bel-7402): > 0.0182 uM/ml | IC50 (BGC-823): 3.8 µM | IC50 (MCF7): 2.7 µM | IC50 (HCT-8): 2.2 µM | IC50 (A549): 1.8 µM

COCc1c(Br)c(Br)c(O)c(O)c1Cc1cc(O)c(O)c(Br)c1Br
IC50 (Bel-7402): 0.0048 uM/ml | IC50 (BGC-823): 8.8 µM | IC50 (MCF7): 2.7 µM | IC50 (HCT-8): > 16.8 µM | IC50 (A549): 2.5 µM

CCOCc1cc(O)c(O)c(Br)c1Cc1cc(O)c(O)c(Br)c1Br
IC50 (Bel-7402): 0.0055 uM/ml | IC50 (BGC-823): 4.6 µM | IC50 (MCF7): 3.4 µM | IC50 (HCT-8): 2.8 µM | IC50 (A549): > 19 µM

Oc1cc(COCc2cc(O)c(O)c(Br)c2Br)c(Br)c(Br)c1O
IC50 (Bel-7402): > 0.0019 uM/ml | IC50 (BGC-823): 8.6 µM | IC50 (MCF7): 21.4 µM | IC50 (HCT-8): 20.7 µM | IC50 (A549): > 19.5 µM
